Assay results from ChEMBL document CHEMBL1828601, “Small molecule peptidomimetic inhibitors of importin α/β mediated nuclear transport” (Bioorg Med Chem, 2010).
The source made the active and inactive calls. No rule for the calls is given here.

Experiments:
FGM [1] = experiment: Inhibition of importin alpha/beta-mediated nuclear transportation of Alexa555-BSA-NLS in human FGM cell nucleus at 500 uM after 30 mins by fluorescence microscopy; assay type: cell-based
FGM [2] = experiment: Inhibition of importin alpha/beta-mediated nuclear transportation of Alexa555-GST-M9 in human FGM cell nucleus at 500 uM after 30 mins by fluorescence microscopy; assay type: cell-based
Outline: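 Transportin-dependent import measured the same way in permeabilized FGM cells, with 0.5 μM Alexa555-GST-M9 cargo in place of BSA-NLS. Conditions: 3 mg/ml HeLa cytosol, ATP-regenerating system, 0.2 mM GTP, 1% DMSO, 30 min at 30°C. Positive control was 1 mg/ml WGA. Nuclear cargo fluorescence quantified per nucleus by automated imaging.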

SMILES: N[C@@H](Cc1c[nH]cn1)C(=O)Nc1ccc(C(=O)N[C@@H](CCc2ccccc2)C(=O)O)cc1OCc1ccc(Cl)cc1
- inhibition (FGM [1]): inactive
- inhibition (FGM [2]): inactive

SMILES: NCCCC[C@H](N)C(=O)Nc1ccc(C(=O)N[C@@H](CCc2ccccc2)C(=O)O)cc1OCc1ccccc1
- inhibition (FGM [1]): Active

SMILES: C[C@H](N)C(=O)N1C[C@@H](C(=O)NCCCCN)[C@H](C(=O)NCCc2ccc3ccccc3c2)C1
- inhibition (FGM [1]): inactive
- inhibition (FGM [2]): inactive

SMILES: N[C@@H](Cc1c[nH]c2ccccc12)C(=O)Nc1ccc(C(=O)N[C@@H](CCc2ccccc2)C(=O)O)cc1OCc1ccccc1
- inhibition (FGM [1]): inactive

SMILES: COc1ccc(C[C@H](N)C(=O)Nc2ccc(C(=O)N[C@@H](Cc3ccc4ccccc4c3)C(=O)O)cc2OCC(C)C)cc1
- inhibition (FGM [1]): Active

SMILES: CC(C)COc1cc(C(=O)N[C@@H](Cc2ccc3ccccc3c2)C(=O)O)ccc1NC(=O)[C@@H](N)Cc1ccc(Cl)cc1
- inhibition (FGM [1]): inactive

SMILES: CC[C@H](C)[C@H](NC(=O)c1ccc(NC(=O)[C@@H](N)Cc2ccc3ccccc3c2)c(OCc2c[nH]cn2)c1)C(=O)O
- inhibition (FGM [1]): Active
- inhibition (FGM [2]): Active

SMILES: CC(C)[C@H](N)C(=O)N1C[C@@H](C(=O)NCCCCN)[C@H](C(=O)NCCc2ccc3ccccc3c2)C1
- inhibition (FGM [1]): inactive
- inhibition (FGM [2]): inactive

SMILES: CC(C)COc1cc(C(=O)N[C@@H](Cc2ccc3ccccc3c2)C(=O)O)ccc1NC(=O)[C@@H](N)CC(C)C
- inhibition (FGM [1]): inactive

SMILES: N[C@@H](Cc1cnc[nH]1)C(=O)N1C[C@@H](C(=O)NCCc2c[nH]cn2)[C@H](C(=O)NCCc2c[nH]c3ccccc23)C1
- inhibition (FGM [1]): inactive
- inhibition (FGM [2]): inactive

SMILES: COc1ccc(C[C@H](N)C(=O)Nc2ccc(C(=O)N[C@@H](CCc3ccccc3)C(=O)O)cc2OCc2ccccc2)cc1
- inhibition (FGM [1]): inactive

SMILES: NC(=O)C[C@H](N)C(=O)Nc1ccc(C(=O)N[C@@H](CCc2ccccc2)C(=O)O)cc1OCc1ccccc1
- inhibition (FGM [1]): inactive

SMILES: N[C@@H](Cc1ccc2ccccc2c1)C(=O)Nc1ccc(C(=O)N[C@@H](CCc2ccccc2)C(=O)O)cc1OCc1ccccc1
- inhibition (FGM [1]): inactive

SMILES: C[C@H](N)C(=O)Nc1ccc(C(=O)N[C@@H](CCc2ccccc2)C(=O)O)cc1OCc1ccccc1
- inhibition (FGM [1]): inactive

SMILES: N[C@@H](CCc1ccc(O)cc1)C(=O)N1C[C@@H](C(=O)NCCc2c[nH]c3ccccc23)[C@H](C(=O)NCCc2c[nH]c3ccccc23)C1
- inhibition (FGM [1]): inactive

SMILES: CC(C)COc1cc(C(=O)N[C@@H](Cc2ccc3ccccc3c2)C(=O)O)ccc1NC(=O)[C@@H](N)Cc1ccc(O)cc1
- inhibition (FGM [1]): Active

SMILES: CC(C)COc1cc(C(=O)N[C@@H](Cc2ccc3ccccc3c2)C(=O)O)ccc1NC(=O)[C@@H](N)C(C)C
- inhibition (FGM [1]): inactive

SMILES: N[C@@H](Cc1ccc(O)cc1)C(=O)Nc1ccc(C(=O)N[C@@H](CCc2ccccc2)C(=O)O)cc1OCc1ccccc1
- inhibition (FGM [1]): Active

SMILES: N[C@@H](Cc1c[nH]c2ccccc12)C(=O)N1C[C@@H](C(=O)NCCc2c[nH]c3ccccc23)[C@H](C(=O)NCCc2c[nH]c3ccccc23)C1
- inhibition (FGM [1]): inactive

SMILES: N[C@@H](CCc1ccc(Cl)cc1)C(=O)N1C[C@@H](C(=O)NCCc2c[nH]c3ccccc23)[C@H](C(=O)NCCc2c[nH]c3ccccc23)C1
- inhibition (FGM [1]): inactive

SMILES: CC(C)COc1cc(C(=O)N[C@@H](Cc2ccc3ccccc3c2)C(=O)O)ccc1NC(=O)[C@@H](N)Cc1c[nH]c2ccccc12
- inhibition (FGM [1]): inactive

SMILES: CC(C)COc1cc(C(=O)N[C@@H](Cc2ccc3ccccc3c2)C(=O)O)ccc1NC(=O)CN
- inhibition (FGM [1]): inactive

SMILES: CC(C)COc1cc(C(=O)N[C@@H](Cc2ccc3ccccc3c2)C(=O)O)ccc1NC(=O)[C@@H](N)Cc1ccccc1
- inhibition (FGM [1]): Active

SMILES: N[C@@H](CCc1ccccc1)C(=O)N1C[C@@H](C(=O)NCCc2c[nH]c3ccccc23)[C@H](C(=O)NCCc2c[nH]c3ccccc23)C1
- inhibition (FGM [1]): inactive

SMILES: CC(C)COc1cc(C(=O)N[C@@H](Cc2ccc3ccccc3c2)C(=O)O)ccc1NC(=O)[C@@H](N)CC(=O)O
- inhibition (FGM [1]): inactive

SMILES: CC[C@H](C)[C@H](N)C(=O)N1C[C@@H](C(=O)NCCc2c[nH]c3ccccc23)[C@H](C(=O)NCCc2c[nH]c3ccccc23)C1
- inhibition (FGM [1]): inactive

SMILES: N[C@@H](CC(=O)O)C(=O)N1C[C@@H](C(=O)NCCc2c[nH]c3ccccc23)[C@H](C(=O)NCCc2c[nH]c3ccccc23)C1
- inhibition (FGM [1]): inactive

SMILES: CC(C)COc1cc(C(=O)N[C@@H](Cc2ccc3ccccc3c2)C(=O)O)ccc1NC(=O)[C@@H](N)Cc1c[nH]cn1
- inhibition (FGM [1]): inactive

SMILES: COc1ccc(C[C@H](N)C(=O)N2C[C@@H](C(=O)NCCc3c[nH]c4ccccc34)[C@H](C(=O)NCCc3c[nH]c4ccccc34)C2)cc1
- inhibition (FGM [1]): inactive

SMILES: C[C@@H](O)[C@H](N)C(=O)Nc1ccc(C(=O)N[C@@H](CCc2ccccc2)C(=O)O)cc1OCc1ccccc1
- inhibition (FGM [1]): Active

SMILES: CC(C)[C@H](N)C(=O)Nc1ccc(C(=O)N[C@@H](CCc2ccccc2)C(=O)O)cc1OCc1ccccc1
- inhibition (FGM [1]): Active

SMILES: N[C@@H](Cc1ccc2ccccc2c1)C(=O)N1C[C@@H](C(=O)NCCc2c[nH]c3ccccc23)[C@H](C(=O)NCCc2c[nH]c3ccccc23)C1
- inhibition (FGM [1]): inactive

SMILES: NC(=O)C[C@H](N)C(=O)N1C[C@@H](C(=O)NCCc2c[nH]c3ccccc23)[C@H](C(=O)NCCc2c[nH]c3ccccc23)C1
- inhibition (FGM [1]): inactive

SMILES: CSCC[C@H](N)C(=O)N1C[C@@H](C(=O)NCCc2c[nH]c3ccccc23)[C@H](C(=O)NCCc2c[nH]c3ccccc23)C1
- inhibition (FGM [1]): inactive

SMILES: CC(C)COc1cc(C(=O)N[C@@H](Cc2ccc3ccccc3c2)C(=O)O)ccc1NC(=O)[C@H](C)N
- inhibition (FGM [1]): Active

SMILES: N[C@@H](Cc1ccccc1)C(=O)Nc1ccc(C(=O)N[C@@H](CCc2ccccc2)C(=O)O)cc1OCc1ccccc1
- inhibition (FGM [1]): Active

SMILES: NCCCC[C@H](N)C(=O)N1C[C@@H](C(=O)NCCc2c[nH]c3ccccc23)[C@H](C(=O)NCCc2c[nH]c3ccccc23)C1
- inhibition (FGM [1]): Active

SMILES: N[C@@H](CCc1ccccc1)C(=O)Nc1ccc(C(=O)N[C@@H](CCc2ccccc2)C(=O)O)cc1OCc1ccccc1
- inhibition (FGM [1]): Active

SMILES: CC(C)[C@H](N)C(=O)N1C[C@@H](C(=O)NCCc2c[nH]c3ccccc23)[C@H](C(=O)NCCc2c[nH]c3ccccc23)C1
- inhibition (FGM [1]): inactive

SMILES: CC(C)COc1cc(C(=O)N[C@@H](Cc2ccc3ccccc3c2)C(=O)O)ccc1NC(=O)[C@@H](N)CCc1ccccc1
- inhibition (FGM [1]): inactive

SMILES: CC[C@H](N)C(=O)Nc1ccc(C(=O)N[C@@H](Cc2ccc3ccccc3c2)C(=O)O)cc1OCC(C)C
- inhibition (FGM [1]): inactive

SMILES: CC(C)COc1cc(C(=O)N[C@@H](Cc2ccc3ccccc3c2)C(=O)O)ccc1NC(=O)[C@@H](N)Cc1ccc2ccccc2c1
- inhibition (FGM [1]): inactive

SMILES: NCC(=O)Nc1ccc(C(=O)N[C@@H](CCc2ccccc2)C(=O)O)cc1OCc1ccccc1
- inhibition (FGM [1]): Active

SMILES: N[C@@H](Cc1ccc(Cl)cc1)C(=O)N1C[C@@H](C(=O)NCCc2c[nH]c3ccccc23)[C@H](C(=O)NCCc2c[nH]c3ccccc23)C1
- inhibition (FGM [1]): inactive

SMILES: N[C@@H](Cc1cnc[nH]1)C(=O)N1C[C@@H](C(=O)NCCc2c[nH]c3ccccc23)[C@H](C(=O)NCCc2c[nH]c3ccccc23)C1
- inhibition (FGM [1]): inactive

SMILES: N[C@@H](CC(=O)O)C(=O)Nc1ccc(C(=O)N[C@@H](CCc2ccccc2)C(=O)O)cc1OCc1ccccc1
- inhibition (FGM [1]): inactive

SMILES: CSCC[C@H](N)C(=O)Nc1ccc(C(=O)N[C@@H](Cc2ccc3ccccc3c2)C(=O)O)cc1OCC(C)C
- inhibition (FGM [1]): inactive

SMILES: N[C@@H](Cc1ccc(Cl)cc1)C(=O)Nc1ccc(C(=O)N[C@@H](CCc2ccccc2)C(=O)O)cc1OCc1ccccc1
- inhibition (FGM [1]): inactive

SMILES: CC[C@H](C)[C@H](N)C(=O)Nc1ccc(C(=O)N[C@@H](Cc2ccc3ccccc3c2)C(=O)O)cc1OCC(C)C
- inhibition (FGM [1]): inactive

SMILES: CC(C)COc1cc(C(=O)N[C@@H](Cc2ccc3ccccc3c2)C(=O)O)ccc1NC(=O)[C@@H](N)CO
- inhibition (FGM [1]): inactive

SMILES: N[C@@H](CO)C(=O)N1C[C@@H](C(=O)NCCc2c[nH]c3ccccc23)[C@H](C(=O)NCCc2c[nH]c3ccccc23)C1
- inhibition (FGM [1]): inactive

SMILES: N[C@@H](Cc1c[nH]cn1)C(=O)Nc1ccc(C(=O)N[C@@H](CCc2ccccc2)C(=O)O)cc1OCc1ccccc1
- inhibition (FGM [1]): inactive

SMILES: N[C@@H](Cc1ccc(O)cc1)C(=O)N1C[C@@H](C(=O)NCCc2c[nH]c3ccccc23)[C@H](C(=O)NCCc2c[nH]c3ccccc23)C1
- inhibition (FGM [1]): inactive

SMILES: C[C@H](N)C(=O)N1C[C@@H](C(=O)NCCc2c[nH]c3ccccc23)[C@H](C(=O)NCCc2c[nH]c3ccccc23)C1
- inhibition (FGM [1]): inactive

SMILES: CC[C@H](N)C(=O)Nc1ccc(C(=O)N[C@@H](CCc2ccccc2)C(=O)O)cc1OCc1ccccc1
- inhibition (FGM [1]): Active

SMILES: CSCC[C@H](N)C(=O)Nc1ccc(C(=O)N[C@@H](CCc2ccccc2)C(=O)O)cc1OCc1ccccc1
- inhibition (FGM [1]): Active

SMILES: N[C@@H](Cc1ccccc1)C(=O)N1C[C@@H](C(=O)NCCc2c[nH]c3ccccc23)[C@H](C(=O)NCCc2c[nH]c3ccccc23)C1
- inhibition (FGM [1]): inactive

SMILES: CC(C)C[C@H](N)C(=O)N1C[C@@H](C(=O)NCCc2c[nH]c3ccccc23)[C@H](C(=O)NCCc2c[nH]c3ccccc23)C1
- inhibition (FGM [1]): inactive

SMILES: CC(C)COc1cc(C(=O)N[C@@H](Cc2ccc3ccccc3c2)C(=O)O)ccc1NC(=O)[C@@H](N)CC(N)=O
- inhibition (FGM [1]): inactive

SMILES: CC(C)C[C@H](N)C(=O)Nc1ccc(C(=O)N[C@@H](CCc2ccccc2)C(=O)O)cc1OCc1ccccc1
- inhibition (FGM [1]): Active

SMILES: CC(C)COc1cc(C(=O)N[C@@H](Cc2ccc3ccccc3c2)C(=O)O)ccc1NC(=O)[C@@H](N)[C@@H](C)O
- inhibition (FGM [1]): inactive

SMILES: CC(C)COc1cc(C(=O)N[C@@H](Cc2ccc3ccccc3c2)C(=O)O)ccc1NC(=O)[C@@H](N)CCCCN
- inhibition (FGM [1]): inactive

SMILES: C[C@@H](O)[C@H](N)C(=O)N1C[C@@H](C(=O)NCCc2c[nH]c3ccccc23)[C@H](C(=O)NCCc2c[nH]c3ccccc23)C1
- inhibition (FGM [1]): inactive

SMILES: N[C@@H](CO)C(=O)Nc1ccc(C(=O)N[C@@H](CCc2ccccc2)C(=O)O)cc1OCc1ccccc1
- inhibition (FGM [1]): Active
